Results on three compounds are retold here after ChEMBL document CHEMBL1144028, “Novel 2,3-dihydro-1,4-benzoxazines as potent and orally bioavailable inhibitors of tumor-driven angiogenesis” (J Med Chem, 2008).

Series [1] in a line: AUC in VEGF-soaked disk implanted Sprague-Dawley rat at […]. It counts as ADME, organism-based. Details: dose 0.16 mg/kg. As to conditions: plasma, read-out: ED50.
The nature of series [2]: Clearance in Sprague-Dawley rat at 0.5 mg/kg, iv. It counts as ADME, organism-based. Details: dose 0.5 mg/kg, route intravenous. To be noted: in vivo. The essentials: (§1)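 Male Sprague Dawley rats; single dose, 0.5 mg/kg iv or 2 mg/kg po; mean pharmacokinetic parameters reported.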
Series [3] is described as follows: AUC (0 to infinity) in Sprague-Dawley rat at 2 mg/kg, po. Format: ADME, organism-based. Details: time infinity, dose 2 mg/kg, route oral. As to conditions: plasma. In a few lines: as §1
Series [4] is described as follows: Volume of distribution at steady state in Sprague-Dawley rat at 0.5 mg/kg, iv. It counts as ADME, organism-based. On the set-up: dose 0.5 mg/kg, route intravenous. To be noted: in vivo, read-out: Vdss. In a few lines:
as §1

Series [5] can be described thus: Tmax in Sprague-Dawley rat at 2 mg/kg, po. Format: ADME, organism-based. Details: dose 2 mg/kg, route oral. As to conditions: in vivo. The essentials: as §1
Series [6] is described as follows: Solubility in 0.01 N HCl. Format: physicochemical. The essentials: (§2)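 Equilibrium solubility measured in 0.01 N HCl, PBS (pH 7), and simulated intestinal fluid.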
Series [7] in a line: Metabolic stability in rat liver microsomes. As to conditions: read-out: Stability. Format: ADME, Microsome. The essentials: (§3)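 In vitro stability on incubation with human or rat liver microsomal preparations.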
Series [8] can be described thus: Cmax in VEGF-soaked disk implanted Sprague-Dawley rat at […]. It counts as ADME, organism-based. On the set-up: dose 0.16 mg/kg. To be noted: in vivo, read-out: ED50.
Series [9] is described as follows: Oral bioavailability in Sprague-Dawley rat at 2 mg/kg, po. Format: ADME, organism-based. To be noted: in vivo. In a few lines: as §1
Series [10] can be described thus: Half life in Sprague-Dawley rat at 0.5 mg/kg, iv. Format: ADME, organism-based. Details: dose 0.5 mg/kg, route intravenous. To be noted: in vivo. The essentials:
as §1

Series [11] is described as follows: Cmax in Sprague-Dawley rat at 2 mg/kg, po. It counts as ADME, organism-based. Details: dose 2 mg/kg, route oral. As to conditions: in vivo. The essentials:
as §1

Series [12] in a line: Solubility in simulated intestinal fluid. Format: physicochemical. The essentials: as §2
Series [13] can be described thus: Metabolic stability in human liver microsomes. Format: ADME, Microsome. As to conditions: read-out: Stability. In a few lines: as §3
In general terms: Microsomes from liver hold many membrane-bound enzymes, among them those of drug oxidation.

Series [14] addresses Vascular endothelial growth factor receptor 2 (Homo sapiens, UniProt P35968). The series is described as follows: Inhibition of KDR by HTRF assay. In a few lines: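 KDR read by homogeneous time-resolved fluorescence with a biotinylated gastrin substrate. IC50 is the mean of two or more separate determinations, each in duplicate.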
A general note: TR-FRET usually uses a lanthanide donor and a delayed reading to cut background.

Series [15] addresses Tyrosine-protein kinase Lck (Homo sapiens, UniProt P06239). The series is described as follows: Inhibition of Lck.
Series [16] concerns HUVEC. The series is described as follows: Inhibition of FGF-induced proliferation of HUVEC cells. To be noted: Homo sapiens. Format: functional, cell-based. The essentials:
(§4)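 Human umbilical vein endothelial cell proliferation driven by VEGF or by FGF; IC50 is the mean of two or more separate determinations, each in duplicate.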

In series [17] the test system is HUVEC. The series is described as follows: Inhibition of VEGF-induced proliferation of HUVEC cells. It counts as functional, cell-based. To be noted: Homo sapiens. In a few lines: as §4
Series [18] has as its target Angiopoietin-1 receptor (Homo sapiens, UniProt Q02763). The series is described as follows: Inhibition of Tie2.
The target in series [19] is Hepatocyte growth factor receptor (Homo sapiens, UniProt P08581). The series is described as follows: Inhibition of c-Met.
Chain of Hepatocyte growth factor receptor (P08581 whole entry): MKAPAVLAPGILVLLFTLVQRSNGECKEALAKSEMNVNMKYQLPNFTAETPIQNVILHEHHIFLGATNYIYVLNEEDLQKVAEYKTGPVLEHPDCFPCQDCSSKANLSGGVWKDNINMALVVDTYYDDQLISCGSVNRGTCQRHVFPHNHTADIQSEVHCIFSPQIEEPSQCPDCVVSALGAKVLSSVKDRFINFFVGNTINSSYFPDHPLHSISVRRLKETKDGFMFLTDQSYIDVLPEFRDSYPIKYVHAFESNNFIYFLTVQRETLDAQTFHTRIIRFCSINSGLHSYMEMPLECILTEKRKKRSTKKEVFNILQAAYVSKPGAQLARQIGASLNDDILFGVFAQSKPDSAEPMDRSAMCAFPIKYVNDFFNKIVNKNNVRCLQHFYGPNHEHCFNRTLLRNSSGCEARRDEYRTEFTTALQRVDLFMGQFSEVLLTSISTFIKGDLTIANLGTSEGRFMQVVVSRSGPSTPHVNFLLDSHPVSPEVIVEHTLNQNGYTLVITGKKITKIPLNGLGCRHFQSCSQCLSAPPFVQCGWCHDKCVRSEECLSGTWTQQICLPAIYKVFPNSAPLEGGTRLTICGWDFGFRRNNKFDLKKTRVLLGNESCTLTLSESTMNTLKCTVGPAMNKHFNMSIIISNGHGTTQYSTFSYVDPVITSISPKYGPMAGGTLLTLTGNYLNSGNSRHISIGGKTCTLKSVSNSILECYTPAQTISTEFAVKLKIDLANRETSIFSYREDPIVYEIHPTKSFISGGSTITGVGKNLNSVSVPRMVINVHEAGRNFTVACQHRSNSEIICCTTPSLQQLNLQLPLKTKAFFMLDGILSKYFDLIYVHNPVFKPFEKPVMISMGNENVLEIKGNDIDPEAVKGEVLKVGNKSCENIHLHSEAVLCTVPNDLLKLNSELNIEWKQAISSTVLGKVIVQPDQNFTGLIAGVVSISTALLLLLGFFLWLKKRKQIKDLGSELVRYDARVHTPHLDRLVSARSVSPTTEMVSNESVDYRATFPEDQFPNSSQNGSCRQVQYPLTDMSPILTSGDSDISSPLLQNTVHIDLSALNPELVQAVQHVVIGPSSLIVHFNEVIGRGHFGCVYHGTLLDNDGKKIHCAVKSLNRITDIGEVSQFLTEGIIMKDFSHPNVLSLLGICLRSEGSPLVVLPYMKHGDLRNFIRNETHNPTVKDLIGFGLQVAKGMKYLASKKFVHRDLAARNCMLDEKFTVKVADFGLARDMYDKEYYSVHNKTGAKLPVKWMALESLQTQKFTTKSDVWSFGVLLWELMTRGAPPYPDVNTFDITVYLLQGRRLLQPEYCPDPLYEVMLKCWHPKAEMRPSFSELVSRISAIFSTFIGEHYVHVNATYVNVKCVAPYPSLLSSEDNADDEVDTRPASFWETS
The nature of series [20]: Solubility in PBS at pH 7. Format: physicochemical. The essentials:
as §2

Setting [21] is: 0.01 N HCl, read-out: Solubility.
Setting [22] is: simulated intestinal fluid, read-out: Solubility.

≈ marks a conversion by molar mass, not a printed value.

Chain of Vascular endothelial growth factor receptor 2 (P35968 whole entry): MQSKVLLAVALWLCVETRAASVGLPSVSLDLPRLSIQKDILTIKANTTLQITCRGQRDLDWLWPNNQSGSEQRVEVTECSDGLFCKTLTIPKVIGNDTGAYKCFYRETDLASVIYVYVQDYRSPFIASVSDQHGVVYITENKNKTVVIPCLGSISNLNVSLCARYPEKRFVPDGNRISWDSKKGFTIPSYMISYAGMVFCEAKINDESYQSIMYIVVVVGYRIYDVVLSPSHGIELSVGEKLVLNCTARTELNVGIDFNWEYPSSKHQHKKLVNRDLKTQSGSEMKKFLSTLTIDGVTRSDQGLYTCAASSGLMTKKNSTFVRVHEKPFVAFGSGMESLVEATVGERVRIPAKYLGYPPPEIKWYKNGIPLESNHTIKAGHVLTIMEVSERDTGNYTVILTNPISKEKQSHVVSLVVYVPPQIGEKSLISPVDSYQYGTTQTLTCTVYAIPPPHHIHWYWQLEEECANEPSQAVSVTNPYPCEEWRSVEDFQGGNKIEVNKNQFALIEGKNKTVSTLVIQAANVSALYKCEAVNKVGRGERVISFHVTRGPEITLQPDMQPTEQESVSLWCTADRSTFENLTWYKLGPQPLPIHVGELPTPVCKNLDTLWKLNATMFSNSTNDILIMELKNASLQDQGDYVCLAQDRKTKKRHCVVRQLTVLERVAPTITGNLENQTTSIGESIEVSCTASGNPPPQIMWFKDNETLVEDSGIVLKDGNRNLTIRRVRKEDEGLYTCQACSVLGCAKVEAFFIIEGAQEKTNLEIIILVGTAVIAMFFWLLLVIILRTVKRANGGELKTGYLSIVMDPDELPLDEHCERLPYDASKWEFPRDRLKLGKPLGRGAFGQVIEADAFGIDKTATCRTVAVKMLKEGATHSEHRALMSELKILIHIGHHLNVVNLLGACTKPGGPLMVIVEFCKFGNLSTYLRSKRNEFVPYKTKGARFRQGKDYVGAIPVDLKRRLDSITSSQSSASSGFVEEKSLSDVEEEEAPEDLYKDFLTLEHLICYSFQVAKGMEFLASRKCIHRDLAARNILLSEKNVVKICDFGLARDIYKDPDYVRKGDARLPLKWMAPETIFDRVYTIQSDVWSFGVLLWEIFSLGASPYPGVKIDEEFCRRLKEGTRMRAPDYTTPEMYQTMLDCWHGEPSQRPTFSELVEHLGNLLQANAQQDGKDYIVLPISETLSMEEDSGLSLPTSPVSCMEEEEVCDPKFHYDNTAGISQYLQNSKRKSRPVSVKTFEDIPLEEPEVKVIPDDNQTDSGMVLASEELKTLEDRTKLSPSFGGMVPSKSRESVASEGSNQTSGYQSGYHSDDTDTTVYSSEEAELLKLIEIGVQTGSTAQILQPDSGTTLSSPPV
Chain of Tyrosine-protein kinase Lck (P06239 whole entry): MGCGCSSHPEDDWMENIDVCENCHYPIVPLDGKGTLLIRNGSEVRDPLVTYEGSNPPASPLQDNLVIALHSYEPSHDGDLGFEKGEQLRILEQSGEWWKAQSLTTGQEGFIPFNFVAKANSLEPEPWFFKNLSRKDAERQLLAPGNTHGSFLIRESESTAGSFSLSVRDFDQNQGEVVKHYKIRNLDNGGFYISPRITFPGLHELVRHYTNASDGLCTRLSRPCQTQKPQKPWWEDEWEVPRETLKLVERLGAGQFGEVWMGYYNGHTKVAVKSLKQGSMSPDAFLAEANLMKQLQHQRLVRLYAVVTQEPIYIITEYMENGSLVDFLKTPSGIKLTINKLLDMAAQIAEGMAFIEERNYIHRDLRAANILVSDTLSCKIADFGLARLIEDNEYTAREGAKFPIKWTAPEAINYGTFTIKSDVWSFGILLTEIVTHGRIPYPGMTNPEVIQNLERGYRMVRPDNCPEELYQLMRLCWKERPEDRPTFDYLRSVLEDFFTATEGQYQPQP
Chain of Angiopoietin-1 receptor (Q02763 whole entry): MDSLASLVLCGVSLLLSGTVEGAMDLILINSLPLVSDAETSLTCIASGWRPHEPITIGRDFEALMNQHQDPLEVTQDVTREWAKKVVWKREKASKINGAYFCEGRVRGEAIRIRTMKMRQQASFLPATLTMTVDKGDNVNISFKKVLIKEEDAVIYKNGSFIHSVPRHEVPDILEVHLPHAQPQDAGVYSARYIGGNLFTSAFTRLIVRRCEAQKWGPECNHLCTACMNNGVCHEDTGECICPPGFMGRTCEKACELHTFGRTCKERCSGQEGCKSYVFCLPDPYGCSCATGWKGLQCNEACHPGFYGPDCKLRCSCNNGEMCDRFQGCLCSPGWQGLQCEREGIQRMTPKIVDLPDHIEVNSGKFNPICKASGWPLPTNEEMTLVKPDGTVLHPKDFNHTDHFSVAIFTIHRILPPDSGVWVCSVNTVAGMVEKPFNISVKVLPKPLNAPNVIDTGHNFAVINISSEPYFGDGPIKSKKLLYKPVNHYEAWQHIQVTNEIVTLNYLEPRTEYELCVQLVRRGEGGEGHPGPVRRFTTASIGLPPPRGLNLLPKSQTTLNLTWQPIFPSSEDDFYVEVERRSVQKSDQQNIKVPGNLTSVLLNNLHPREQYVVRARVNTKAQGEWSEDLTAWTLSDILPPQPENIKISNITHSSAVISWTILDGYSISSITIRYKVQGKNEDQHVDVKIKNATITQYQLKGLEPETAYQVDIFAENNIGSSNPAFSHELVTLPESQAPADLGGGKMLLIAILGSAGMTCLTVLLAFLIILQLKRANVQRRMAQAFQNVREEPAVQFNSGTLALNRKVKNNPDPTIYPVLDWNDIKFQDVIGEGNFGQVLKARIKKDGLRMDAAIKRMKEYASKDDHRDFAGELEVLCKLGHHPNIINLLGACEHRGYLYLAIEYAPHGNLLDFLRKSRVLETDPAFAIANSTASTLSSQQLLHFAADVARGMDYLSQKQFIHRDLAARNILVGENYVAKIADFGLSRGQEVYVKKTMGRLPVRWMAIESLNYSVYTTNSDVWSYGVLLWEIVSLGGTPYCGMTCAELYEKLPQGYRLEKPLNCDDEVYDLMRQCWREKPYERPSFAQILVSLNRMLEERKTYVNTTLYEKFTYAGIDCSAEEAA

By clearance is commonly meant the rate of elimination divided by the concentration. High values mean efficient removal, low ones inefficient removal. The term AUC(0-inf) denotes total exposure, with the tail of the curve extrapolated. Low readings indicate low exposure, high ones high exposure. What is called Tmax is the time at which the peak concentration occurs. What is called solubility is the concentration that dissolves in the medium under given conditions. Usually bioavailability stands for dose-corrected exposure relative to a reference, in per cent. Low readings indicate poor availability, high ones good availability. For orientation: half-life means how long it takes for the measured level to halve. Regarding `COc1cc2nccc(Oc3ccc4c(c3)OCCN4C(=O)Nc3ccc(Cl)cc3)c2cc1OC`, the AUC in [1] is 2.8 µM·h. The compound also showed a clearance in series [2] of 4 mL/min/kg. Further, in series [3], the AUC(0-inf) was found to be 7900 ng·h/mL. Moreover, the Vd in [4] was 1.8 L/kg. In series [5], the Tmax is 3.3 h. Besides, the solubility in [6] (buffer) is 28 µg/mL (≈ 56.9 µM); in series [12] (simulated gi fluid), 33 µg/mL (≈ 67.1 µM). Further, the results for the microsomal CLint in series [7] and in [13] were 44 µL/min/mg and below 14 µL/min/mg, respectively. For the same compound, the Cmax in [8] is 180 nM; in series [11] it was 810 ng/mL. The compound further came in with a bioavailability in [9] of 95%. Besides, the half-life in series [10] is 6.4 h.

A word on the IC50: it is the midpoint of a concentration-inhibition curve. A high value points to a need for much substance. Regarding `COc1cc2nccc(Oc3ccc4c(c3)OCCN4C(=O)Nc3ccc(F)cc3)c2cc1OC`, the IC50 turned out to be 0.003 µM in series [14]; 0.09 µM in [15]; 0.3 µM in series [16]; 0.002 µM in series [17]; 1.5 µM in series [18]; 1.1 µM in [19]. This compound gave a clearance in series [2] of 13.7 mL/min/kg. In addition, in [3], the area under the curve AUC(0-inf) worked out at 2600 ng·h/mL. Also, the Vd in series [4] was 2.1 L/kg. The Tmax in [5] turned out to be 2.7 h. Also, the solubility in series [6] (setting [21]) is above 200 µg/mL; in [12] (setting [22]), 41 µg/mL (≈ 86.2 µM); in [20] it was 3.3 µg/mL (≈ 6.94 µM). Further, the microsomal CLint in series [7] came out at 74 µL/min/mg; in [13], 17 µL/min/mg. Moreover, in series [9], the bioavailability amounted to 81%. The same compound showed a half-life in series [10] of 3 h. The compound also displayed a Cmax in series [11] of 410 ng/mL.

For the compound `COc1cc2nccc(Oc3ccc4c(c3)OCCN4C(=O)Nc3ccc(C)cc3)c2cc1OC`, the IC50 is 0.0002 µM in series [14]; 0.063 µM in series [15]; 0.28 µM in series [16]; 0.003 µM in series [17]; 1 µM in [18]; 0.37 µM in series [19]. For the same compound, the clearance in [2] was 12 mL/min/kg. The compound also came in with an AUC(0-inf) in series [3] of 1300 ng·h/mL. For the same compound, the Vd in [4] amounted to 2.8 L/kg. Further, in series [5], the time to peak (Tmax) amounted to 1 h. The solubility was above 200 µg/mL in [6] (setting [21]), 22 µg/mL (≈ 46.7 µM) in series [12] (setting [22]) and below 1 µg/mL in [20]. The results for the microsomal CLint in [7] and in series [13] were 104 µL/min/mg and 31 µL/min/mg, respectively. The compound also returned a bioavailability in series [9] of 47%. For the same compound, the half-life in [10] is 4.4 h. The compound also came in with a Cmax in series [11] of 300 ng/mL.
